Key:
[1] = melting temperature; fluorescence melt of hairpins on a sequencing array, two-state fit, raised by 9.35 °C to match UV melts; details: sodium 0.088 M
Summary of the method: (§1)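 With Cy3 and quencher oligos annealed, library hairpins on a sequenced MiSeq flow cell were imaged for Cy3 fluorescence in 50 mM Na-HEPES pH 8.0, 25 mM NaCl, in 2.5 °C steps up to 60 °C. Melting temperature and folding enthalpy were derived from bootstrapped two-state fits of signals normalised to pre-quench Cy3 and to control constructs. Four replicates were combined by inverse variance, with fitted temperatures raised by 9.35 °C to match UV melts.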

[2] = folding enthalpy; higher = less favourable; fluorescence melt of hairpins on a sequencing array, two-state fit; details: sodium 0.088 M
Summary of the method: as §1

| Sequence | Tm [1] | folding enthalpy [2] |
| --- | --- | --- |
| GTCGCTGCGAAAGCAGAC (((..(((....)))))) | 38.5 °C | -10 kcal/mol |
| GTCGCTGGAAACAGTGGC (.(.(((....))).).) | 45.4 °C | -27.8 kcal/mol |
| GTCGGACGAAAGTCGGAC (((.(((....))).))) | 58.5 °C | -32.3 kcal/mol |
| GTCGGACGAAAGTCTGAC (((.(((....))).))) | 61.5 °C | -40.9 kcal/mol |
| GTCGGAGGAAACCCCGAC (((((.(....).))))) | 53.8 °C | -33.3 kcal/mol |
| GTCGGCACGAAAGTGGAC (((..(((....)))))) | 34.7 °C | -12.3 kcal/mol |
| GTCGGCGAAAGCCACGAC ((((((....)))..))) | 56 °C | -14.4 kcal/mol |
| GTCGGCGAAAGCCCCGAC ((((((....)))..))) | 41.8 °C | -15.6 kcal/mol |
| GTCGGCGAAAGCCGGAC ((((((....))).))) | 61.1 °C | -12.4 kcal/mol |
| GTCGGCGAAAGCCGTGAC ((((((....)))..))) | 41.1 °C | -8.14 kcal/mol |
| GTCGGTCCGAAAGGAGAC (((..(((....)))))) | 36 °C | -15 kcal/mol |
| GTCGGTGGAAACACCAAC ((.((((....)))).)) | 39.4 °C | -18.1 kcal/mol |
| GTCGGTGGAAACACTGGC (.(.(((....))).).) | 42.8 °C | -27.8 kcal/mol |
| GTCGGTGGAAACGCCGAC (((((.(....).))))) | 63.2 °C | -50 kcal/mol |
| GTCGTACCGAAAGGTGAC (((..(((....)))))) | 42.8 °C | -18.6 kcal/mol |
| GTCGTACGAAAGTAGAC (((.(((....)))))) | 52 °C | -32.4 kcal/mol |
| GTCGTAGCGAAAGCTGAC (((..(((....)))))) | 46.3 °C | -19.6 kcal/mol |
| GTCGTAGGAAACTACAAC ((.((((....)))).)) | 30 °C | -21 kcal/mol |
| GTCGTCGAAAGACATGAC ((((((....)))..))) | 38.5 °C | -17.4 kcal/mol |
| GTCGTCGAAAGACCCGAC ((((((....)))..))) | 31.3 °C | -14.5 kcal/mol |
| GTCGTCGAAAGACGCGAC ((((((....)))..))) | 55.7 °C | -12.5 kcal/mol |
| GTCGTCGAAAGACGGAC ((((((....))).))) | 56.2 °C | -13.6 kcal/mol |
| GTCGTCGGAAACGATGAC (((.(((....))).))) | 55.5 °C | -44.4 kcal/mol |

| Sequence | Tm [1] | folding enthalpy [2] |
| --- | --- | --- |
| GTCGTCGGAAACGGTGAC (((..((....))..))) | 42.4 °C | -24 kcal/mol |
| GTCGTGGGAAACTACGGC (.(((.(....).))).) | 44.7 °C | -25.6 kcal/mol |
| GTCGTGTCGAAAGACGAC (((..(((....)))))) | 48.9 °C | -19.9 kcal/mol |
| GTCGTTGGAAACAATGGC (.(.(((....))).).) | 35 °C | -24.8 kcal/mol |
| GTCTAAGGAAACTCAGAC ((((.((....)).)))) | 26.6 °C | -11.5 kcal/mol |
| GTCTACGAAAGTACTGAC ((((((....)))..))) | 28.9 °C | -10.8 kcal/mol |
| GTCTACGAAAGTAGAC ((((((....)))))) | 66.8 °C | -36.8 kcal/mol |
| GTCTAGTCGAAAGACGAC (((..(((....)))))) | 39.4 °C | -14.3 kcal/mol |
| GTCTATCGAAAGATCGAC (((.(((....))).))) | 41.4 °C | -40.4 kcal/mol |
| GTCTATCGAAAGATGAC (((.(((....)))))) | 42 °C | -27.1 kcal/mol |
| GTCTATGGAAACACAGAC ((((.((....)).)))) | 31.6 °C | -21 kcal/mol |
| GTCTCAACGAAAGTTGAC (((..(((....)))))) | 30.5 °C | -10.7 kcal/mol |
| GTCTCAGAAATGAGAC ((((((....)))))) | 53.8 °C | -41.8 kcal/mol |
| GTCTCAGGAAACCGAGAC (((((.(....).))))) | 45.7 °C | -30.8 kcal/mol |
| GTCTCCCGAAAGGGGGAC (((.(((....))).))) | 65.9 °C | -32.4 kcal/mol |
| GTCTCCGAAAGGAGTGAC ((((((....)))..))) | 36 °C | -11.2 kcal/mol |
| GTCTCCGAAAGGATTGAC ((((((....)))..))) | 35.5 °C | -20 kcal/mol |
| GTCTCGGCGAAAGCCGAC (((..(((....)))))) | 35.6 °C | -4.96 kcal/mol |
| GTCTCGGGAAACCAAGAC ((((.((....)).)))) | 37.2 °C | -26.5 kcal/mol |
| GTCTCGTCGAAAGACGAC (((..(((....)))))) | 37 °C | -7.57 kcal/mol |
| GTCTCTCGAAAGAGTGAC (((.(((....))).))) | 49.7 °C | -32.6 kcal/mol |
| GTCTCTGGAAACAGAGGC (.(((((....))))).) | 49.5 °C | -26.2 kcal/mol |
| GTCTGAGAAATCAGAC ((((((....)))))) | 52.4 °C | -37.5 kcal/mol |

| Sequence | Tm [1] | folding enthalpy [2] |
| --- | --- | --- |
| GTCTGAGGAAACTCAAAC ((.((((....)))).)) | 24.5 °C | -11.3 kcal/mol |
| GTCTGAGGAAACTCAGAC (((((((....))))))) | 63.8 °C | -45.5 kcal/mol |
| GTCTGCACGAAAGTGGAC (((..(((....)))))) | 34.7 °C | -15 kcal/mol |
| GTCTGCCGAAAGGCGAC (((.(((....)))))) | 54.9 °C | -18.1 kcal/mol |
| GTCTGCCGAAAGGCTGAC (((.(((....))).))) | 62.1 °C | -30.5 kcal/mol |
| GTCTGCGAAAGCACAGAC ((((((....)))..))) | 46.3 °C | -18.6 kcal/mol |
| GTCTGCGAAAGCAGAGAC ((((((....)))..))) | 51.4 °C | -9.97 kcal/mol |
| GTCTGCGAAAGCAGGGAC ((((((....)))..))) | 42.8 °C | -7.79 kcal/mol |
| GTCTGCGAAAGCATCGAC ((((((....)))..))) | 33.6 °C | -14.8 kcal/mol |
| GTCTGCGAAAGCATGAC ((((((....))).))) | 52.7 °C | -23.5 kcal/mol |
| GTCTGCGAAAGCATGGAC ((((((....)))..))) | 40.7 °C | -15.7 kcal/mol |
| GTCTGCGCGAAAGCGGAC (((..(((....)))))) | 45.2 °C | -13.3 kcal/mol |
| GTCTGCGGAAACACAGAC (((((.(....).))))) | 46.7 °C | -44.1 kcal/mol |
| GTCTGGCCGAAAGGCGAC (((..(((....)))))) | 43.9 °C | -15.7 kcal/mol |
| GTCTGGGGAAACCTAGAC ((((.((....)).)))) | 47.6 °C | -29.7 kcal/mol |
| GTCTGGGGAAACCTAGGC (.((.((....)).)).) | 34.8 °C | -19.8 kcal/mol |
| GTCTGTACGAAAGTAGAC (((..(((....)))))) | 36.4 °C | -24.2 kcal/mol |
| GTCTGTTCGAAAGAAGAC (((..(((....)))))) | 26.4 °C | -23 kcal/mol |
| GTCTTAACGAAAGTTGAC (((..(((....)))))) | 31.9 °C | -15.8 kcal/mol |
| GTCTTAGGAAACTAAGGC (.(((((....))))).) | 42.9 °C | -25.9 kcal/mol |
| GTCTTAGGAAACTGAGAC ((((.((....)).)))) | 40.9 °C | -30.7 kcal/mol |
| GTCTTCCGAAAGGACGAC (((.(((....))).))) | 48.6 °C | -40.7 kcal/mol |
| GTCTTCGAAAGAAAAGAC ((((((....)))..))) | 30.8 °C | -17.9 kcal/mol |

| Sequence | Tm [1] | folding enthalpy [2] |
| --- | --- | --- |
| GTCTTCGAAAGAAGTGAC ((((((....)))..))) | 34 °C | -13.3 kcal/mol |
| GTCTTCGGAAACGAAAAC ((.((((....)))).)) | 29.2 °C | -15.4 kcal/mol |
| GTCTTCGGAAACGAGGAC (((.(((....))).))) | 49.7 °C | -39.1 kcal/mol |
| GTCTTGACGAAAGTCGAC (((..(((....)))))) | 35.5 °C | -11 kcal/mol |
| GTCTTGCGAAAGCAGAC (((.(((....)))))) | 52.1 °C | -22.8 kcal/mol |
| GTCTTGCGAAAGCATGAC (((.(((....))).))) | 56.1 °C | -37.7 kcal/mol |
| GTCTTGGGAAACCAAGGC (.(((((....))))).) | 51 °C | -24.4 kcal/mol |
| GTCTTGGGAAACCGAGAC ((((.((....)).)))) | 49.9 °C | -33 kcal/mol |
| GTCTTTCGAAAGAACGAC (((.(((....))).))) | 41 °C | -40.9 kcal/mol |
| GTGAAAACGAAAGTTCAC (((..(((....)))))) | 38.4 °C | -21.7 kcal/mol |
| GTGAAACCGAAAGGTCAC (((..(((....)))))) | 42 °C | -20.4 kcal/mol |
| GTGAAATCGAAAGATCAC (((..(((....)))))) | 32.8 °C | -17 kcal/mol |
| GTGAACCGAAAGGTCCAC (((.(((....))).))) | 49.8 °C | -24.6 kcal/mol |
| GTGAACCGAAAGGTGCAC (((.(((....))).))) | 60.7 °C | -39.6 kcal/mol |
| GTGAACGAAAGTTACCAC ((((((....)))..))) | 26 °C | -15.3 kcal/mol |
| GTGAACGAAAGTTCAC ((((((....)))))) | 68.6 °C | -26 kcal/mol |
| GTGAACGAAAGTTCCAC ((((((....))).))) | 39.9 °C | -15.9 kcal/mol |
| GTGAACGAAAGTTGACAC ((((((....)))..))) | 34.8 °C | -18.6 kcal/mol |
| GTGAACGAAAGTTTACAC ((((((....)))..))) | 39.6 °C | -18.6 kcal/mol |
| GTGAACGAAAGTTTCAC ((((((....))).))) | 47.9 °C | -22 kcal/mol |
| GTGAACGGAAACGTTTAC ((.((((....)))).)) | 46.9 °C | -29.6 kcal/mol |
| GTGAACTCGAAAGAGCAC (((..(((....)))))) | 35.1 °C | -13.4 kcal/mol |
